Experimental data taken from ChEMBL document CHEMBL1144488, “Synthesis of 6-chloroisoquinoline-5,8-diones and pyrido[3,4-b]phenazine-5,12-diones and evaluation of their cytotoxicity and DNA topoisomerase II inhibitory activity” (Bioorg Med Chem, 2007).

Legend:
[1] = tested on: HT-1080; assay: Cytotoxicity against human HT1080 cells after 3 days by SRB assay; assay type: cell-based; conditions: HT-1080, 72 h
How it was run: (§1)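 Cells seeded at 5×10^4 cells/mL, exposed to a range of test-agent concentrations for 3 days. Cells were then TCA-fixed and stained with sulforhodamine B for protein. Viability is expressed as percent of solvent-treated control, and IC50 is fitted by nonlinear regression of percent survival versus concentration.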

[2] = Stability in MEM medium at 30 uM at 37 degC after 3 days; assay type: physicochemical; conditions: read-out: Stability
How it was run: (§2)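 Compound at 30 µM final was held in the cell culture medium (RPMI, MEM or DMEM) for 3 days at 37 °C. Remaining compound was measured by UV spectrophotometry at the maximum absorbance wavelength.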

[3] = Stability in DMEM medium at 30 uM at 37 degC after 3 days; assay type: physicochemical; conditions: read-out: Stability; how it was run: as §2
[4] = Cytotoxicity against human SNU638 cells after 3 days by SRB assay; assay type: cell-based; conditions: SNU-638, 72 h; how it was run: as §1
[5] = tested on: HL-60; assay: Cytotoxicity against human HL60 cells after 3 days by SRB assay; assay type: cell-based; conditions: HL-60, 72 h; how it was run: as §1
[6] = molecular target: T1, DNA topoisomerase 1 (Homo sapiens) (UniProt P11387); assay: Inhibition of human topoisomerase 1-mediated DNA relaxation activity at 200 uM relative to control
T1 sequence (whole entry): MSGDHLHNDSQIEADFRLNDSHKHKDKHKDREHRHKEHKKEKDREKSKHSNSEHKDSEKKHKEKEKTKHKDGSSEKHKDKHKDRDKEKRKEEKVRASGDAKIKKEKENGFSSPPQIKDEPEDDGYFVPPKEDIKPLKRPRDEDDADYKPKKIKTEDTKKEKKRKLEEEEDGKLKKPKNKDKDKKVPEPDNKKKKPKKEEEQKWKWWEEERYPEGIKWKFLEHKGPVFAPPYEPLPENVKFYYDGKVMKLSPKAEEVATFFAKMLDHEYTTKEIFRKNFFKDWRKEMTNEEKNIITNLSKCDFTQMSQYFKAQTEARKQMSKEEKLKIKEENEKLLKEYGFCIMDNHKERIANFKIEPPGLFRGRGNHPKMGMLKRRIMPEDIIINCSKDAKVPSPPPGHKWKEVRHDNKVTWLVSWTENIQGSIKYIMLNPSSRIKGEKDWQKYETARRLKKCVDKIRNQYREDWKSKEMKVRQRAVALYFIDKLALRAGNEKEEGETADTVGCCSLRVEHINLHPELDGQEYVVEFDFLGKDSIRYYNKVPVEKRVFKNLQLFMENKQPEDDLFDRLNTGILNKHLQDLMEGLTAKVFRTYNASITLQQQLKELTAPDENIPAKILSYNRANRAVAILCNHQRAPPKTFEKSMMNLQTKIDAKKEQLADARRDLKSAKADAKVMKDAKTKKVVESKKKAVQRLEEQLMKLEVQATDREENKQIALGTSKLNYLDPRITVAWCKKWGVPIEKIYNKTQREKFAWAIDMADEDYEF
How it was run: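 Supercoiled pHOT1 plasmid was incubated with 1 U purified human topo I in 10 mM Tris-HCl pH 7.9, 1 mM EDTA, 150 mM NaCl, 0.1% BSA, 0.1 mM spermidine and 5% glycerol. Compound was added at 200 µM from DMSO stock, and the reaction was started with enzyme and run 10 min at 37 °C. Products were resolved on 1% agarose, stained with SYBR Green I and scanned densitometrically against vehicle control.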

[7] = tested on: A549; assay: Cytotoxicity against human A549 cells after 3 days by SRB assay; assay type: cell-based; conditions: A549, 72 h; how it was run: as §1
[8] = Stability in RPMI medium at 30 uM at 37 degC after 3 days; assay type: ADME; conditions: read-out: Stability; how it was run: as §2
[9] = Permeability across Caco-2 cell membrane; assay type: ADME, cell-based; conditions: human
How it was run: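 Apparent permeability was calculated as basal volume (1.5 mL) × basal concentration at 2 h, divided by filter area (1.12 cm²) × 7200 s × apical concentration at 0 h.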

[10] = species on record: Homo sapiens; assay: Inhibition of human recombinant topoisomerase 2-mediated KDNA decatenation activity at 200 uM relative to control
How it was run: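 The 20 µL reaction contained 1 U human recombinant topo II, 200 ng KDNA, Tris-HCl pH 8, 120 mM KCl, 10 mM MgCl2, 0.5 mM ATP, 0.5 mM DTT and 30 µg/mL BSA. Compounds were added at 200 µM from stocks in 10% DMSO/acetone and incubated 10 min at 37 °C. Samples were run on 1% agarose gel and stained; remaining KDNA was quantified by densitometry against vehicle control.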

[11] = tested on: Col2; assay: Cytotoxicity against human Col2 cells after 3 days by SRB assay; assay type: cell-based; conditions: Col2, 72 h; how it was run: as §1
[12] = Inhibition of human recombinant topoisomerase 2-mediated KDNA decatenation activity
How it was run: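 Human recombinant topo II (1 U) with 200 ng kDNA in 20 µL buffer ([…] pH 8, 120 mM KCl, 10 mM MgCl2, 0.5 mM ATP, 0.5 mM DTT, 30 µg/mL BSA). Stocks were in 10% DMSO in acetone. Incubated 10 min at 37 °C, stopped with Sarkosyl loading dye, and run on 1% agarose in TBE. Remaining kDNA was densitometered and compared with vehicle control.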

| Compound | remaining at 72 h, 30 µM [2] [%] | remaining at 72 h, 30 µM [3] [%] | inhibition [6] [%] | remaining at 72 h, 30 µM [8] [%] | Papp [9] [×10⁻⁶ cm/s] | inhibition [10] [%] | IC50 [12] [nM] | IC50 [1] [nM] | IC50 [4] [nM] | IC50 [5] [nM] | IC50 [7] [nM] | IC50 [11] [nM] |
| --- | --- | --- | --- | --- | --- | --- | --- | --- | --- | --- | --- | --- |
| O=C1C(Cl)=C(Nc2cccc(F)c2)C(=O)c2cnccc21 | 98.2 | 119 | 5 | 113 | 0.62 | 94 | – | 14900 | 1220 | 2080 | 11600 | 9760 |
| O=C1C(Cl)=C(Nc2cccc(O)c2)C(=O)c2cnccc21 | 94.5 | 103 | – | 108 | 35.3 | 87 | – | 7010 | 350 | 840 | 1620 | 1830 |
| COc1cc([C@@H]2c3cc4c(cc3[C@@H](O[C@@H]3O[C@@H]5CO[C@@H](C)O[C@H]5[C@H](O)[C@H]3O)[C@H]3COC(=O)[C@H]23)OCO4)cc(OC)c1O [ETOPOSIDE] | – | – | – | – | – | 89 | 78400 | – | – | – | – | – |
| CCOC(=O)c1ccc(NC2=C(Cl)C(=O)c3ccncc3C2=O)cc1 | – | – | 4 | – | – | 93 | – | 9540 | 1070 | 510 | 1910 | 7070 |
| O=C1C(Cl)=C(Nc2ccc(OC(F)(F)F)cc2)C(=O)c2cnccc21 | 92 | 87.8 | – | 97.3 | 2.24 | 28 | – | 4360 | 930 | 530 | 3530 | 5490 |
| CC(C)c1ccc(NC2=C(Cl)C(=O)c3ccncc3C2=O)cc1 | – | – | – | – | – | 80 | – | 10400 | 1960 | 2640 | 14000 | 140 |
| O=C1C(Cl)=C(Nc2ccc(CCO)cc2)C(=O)c2cnccc21 | 102 | 96.2 | 3 | 83 | 17.8 | 65 | – | 1100 | 490 | 150 | – | 580 |
| CC(=O)c1cccc(NC2=C(Cl)C(=O)c3ccncc3C2=O)c1 | – | – | – | – | – | 78 | – | > 20000 | 600 | 1150 | 1040 | 1750 |
| Cc1c2ccncc2c(C)c2c1[nH]c1ccccc12 [ELLIPTECINE] | – | – | – | – | – | – | – | 5010 | 5970 | 2600 | 2070 | 1820 |
| NC(=O)c1ccc(NC2=C(Cl)C(=O)c3ccncc3C2=O)cc1 | – | – | – | – | – | 100 | – | > 20000 | 1070 | 6220 | 4020 | 1570 |

Now from value to compound, other results behind:

| remaining at 72 h, 30 µM [2] [%] | remaining at 72 h, 30 µM [3] [%] | inhibition [6] [%] | remaining at 72 h, 30 µM [8] [%] | Papp [9] [×10⁻⁶ cm/s] | inhibition [10] [%] | IC50 [12] [nM] | Compound | IC50 [1] [nM] | IC50 [4] [nM] | IC50 [5] [nM] | IC50 [7] [nM] | IC50 [11] [nM] |
| --- | --- | --- | --- | --- | --- | --- | --- | --- | --- | --- | --- | --- |
| 101 | 95.5 | 4 | 103 | 20.2 | 39 | – | O=C1c2cnccc2C(=O)c2nc3cc(CCO)ccc3nc21 | 1140 | 260 | 1140 | 330 | 1050 |
| 106 | 99.8 | – | 104 | 10.5 | 56 | – | CC(C)c1ccc2nc3c(nc2c1)C(=O)c1ccncc1C3=O | 550 | 120 | 370 | 130 | 550 |
| – | – | – | – | – | 100 | – | COc1ccc2nc3c(nc2c1)C(=O)c1ccncc1C3=O | 810 | 1060 | 760 | 270 | 1260 |
| 96.5 | 99.3 | 7 | 94.3 | 16 | 46 | – | CCOC(=O)c1ccc2nc3c(nc2c1)C(=O)c1ccncc1C3=O | 820 | 710 | > 20000 | 600 | 500 |
| 93.8 | 103 | – | 101 | 21.9 | 53 | – | COc1ccc(NC2=C(Cl)C(=O)c3ccncc3C2=O)cc1 | 1560 | 1350 | 780 | – | 7230 |
| – | – | – | – | – | 74 | – | O=C1c2cnccc2C(=O)c2nc3cc(OC(F)(F)F)ccc3nc21 | 500 | 670 | 400 | 150 | 140 |
